The values below come from the RNAGym collection of RNA variant scans (doi:10.1038/nmeth.2970).

What is called Kd is the constant that tells how readily two partners part at equilibrium.

B1: NELF-E aptamer (parent)
chain: CCCAACGACUGCCGAGCGAGAUUACGCUUGAGCGCCCCACUGAGGAUGCCCACGGGCGAUUGGGGCACGG

Variants of B1 are the subject of this data set. The data set can be described thus: HiTS-RAP. The settings on record: with NELF-E (Drosophila). In outline: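 Aptamer DNA templates bearing a T7 promoter and a ter site were sequenced on an Illumina GAIIx flowcell. T7 RNA polymerase then transcribed them in situ, and GST-Tus halted transcription over 30 minutes at 37°C. After a 30-minute room-temperature equilibration with NELF-E-mOrange at 0.064 to 1000 nM in HEPES binding buffer, clusters were imaged, using only the first binding curve. Intensities normalised to sequencing intensity were averaged per sequence and fitted with weighted Hill fits to give Kd, retaining only fits whose variance stayed under 1,000,000.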
Take CCCAACGACUGCCGAGCGAGAUUACGCUUGAGCGCCCCACUGAGGAUGCCCACGGGCGAUUGGGGCCCGG [A67C]: the Kd was found to be 4.99 nM.
The value for CCCAACGACUGCCGAGCGAGAUUACGCUUGAGCGCCCCACUGAGGAUGCCCACGGGCGAUUGGGGCUCGG [A67U] was 6.41 nM; that for CCCAACGACUGCCGAGCGAGAUUACGCUUGAGCGCCCCACUGAGGAUGCCCACGGGCGAUUGGGGCGCGG [A67G] was 5.33 nM.
Under CCCAACGACUGCCGAGCGAGAUUACGCUUGAGCGCCCCACUGAGGAUGCCCACGGGCGAUUGGAUCACGG [G64A G65U] stands 5.13 nM; under CCCAACGACUGCCGAGCGAGAUUACGCUUGAGCGCCCCACUGAGGAUGCCCACGGGCGAGUGGGGCACGG [U60G], 5.2 nM; under CCCAACGACUGCCGAGCGAGAUUACGCUUGAGCGCCCCACUGAGGAUGCCCACGGGCGACUGGGGCACGG [U60C], 9.28 nM.
The value for CCCAACGACUGCCGAGCGAGAUUACGCUUGAGCGCCCCACUGAGGAUGCCCACGGGCGAUAGGGGCUCGG [U61A A67U] was 49.7 nM; that for CCCAACGACUGCCGAGCGAGAUUACGCUUGAGCGCCCCACUGAGGAUGCCCACGGGCGAUAGGGGCGCGG [U61A A67G] was 27.4 nM.
Regarding CCCAACGACUGCCGAGCGAGAUUACGCUUGAGCGCCCCACUGAGGAUGCCCACGGGCGAUUGGGGCACUG [G69U], the dissociation constant Kd is 5.33 nM.
For the variant CCCAACGACUGCCGAGCGAGAUUACGCUUGAGCGCCCCACUGAGGAUGCCCACGGGCGAUUGGGGCACAG [G69A], the Kd came out at 4.82 nM.
The value for CCCAACGACUGCCGAGCGAGAUUACGCUUGAGCGCCCCACUGAGGAUGCCCACGGGCGAUUGGGGCACCG [G69C] was 5.52 nM; that for CCCAACGACUGCCGAGCGAGAUUACGCUUGAGCGCCCCACUGAGGAUGCCCACGGGCGAUUAGGGCACGG [G62A] was 16.9 nM.
As to CCCAACGACUGCCGAGCGAGAUUACGCUUGAGCGCCCCACUGAGGAUGCCCACGGGCGAUUCGGGCACGG [G62C], the Kd was found to be 48.2 nM.
As for CCCAACGACUGCCGAGCGAGAUUACGCUUGAGCGCCCCACUGAGGAUGCCCACGGGCGAUUUGGGCACGG [G62U], the Kd is 7.51 nM.
For the variant CCCAACGACUGCCGAGCGAGAUUACGCUUGAGCGCCCCACUGAGGAUGCCCACGGGCGAUUGGGGCAGGG [C68G], the Kd stood at 4.57 nM.
In the case of CCCAACGACUGCCGAGCGAGAUUACGCUUGAGCGCCCCACUGAGGAUGCCCACGGGCGAUUGGGGCAUGG [C68U], the dissociation constant (Kd) is 4.59 nM.
Under CCCAACGACUGCCGAGCGAGAUUACGCUUGAGCGCCCCACUGAGGAUGCCCACGGGCGAUUGGGGCAAGG [C68A] stands 5.29 nM; under CCCAACGACUGCCGAGCGAGAUUACGCUUGAGCGCCCCACUGAGGAUGCCCACGGGCGAUGUGGGCACGG [U61G G62U], 5.22 nM.
For the variant CCCAACGACUGCCGAGCGAGAUUACGCUUGAGCGCCCCACUGAGGAUGCCCACGGGCGAUUGGGUGACGG [G65U C66G], the Kd came to 4.98 nM.
For CCCAACGACUGCCGAGCGAGAUUACGCUUGAGCGCCCCACUGAGGAUGCCCACGGGCGAUCGGGGCACGG [U61C], the Kd worked out at 63.7 nM.
As for CCCAACGACUGCCGAGCGAGAUUACGCUUGAGCGCCCCACUGAGGAUGCCCACGGGCGAUGGGGGCACGG [U61G], the dissociation constant (Kd) was 7.54 nM.
Consider CCCAACGACUGCCGAGCGAGAUUACGCUUGAGCGCCCCACUGAGGAUGCCCACGGGCGAUAGGGGCACGG [U61A], for which the Kd was found to be 28.4 nM.
The value for CCCAACGACUGCCGAGCGAGAUUACGCUUGAGCGCCCCACUGAGGAUGCCCACGGGCGAUUGGCGCACGG [G64C] was 7.73 nM; that for CCCAACGACUGCCGAGCGAGAUUACGCUUGAGCGCCCCACUGAGGAUGCCCACGGGCGAUUGGAGCACGG [G64A] was 7.74 nM.
Under CCCAACGACUGCCGAGCGAGAUUACGCUUGAGCGCCCCACUGAGGAUGCCCACGGGCGAUUGGUGCACGG [G64U] stands 7.29 nM.
With CCCAACGACUGCCGAGCGAGAUUACGCUUGAGCGCCCCACUGAGGAUGCCCACGGGCGAUUGGAGCGCGG [G64A A67G], the Kd is 4.84 nM.
The value for CCCAACGACUGCCGAGCGAGAUUACGCUUGAGCGCCCCACUGAGGAUGCCCACGGGCGAUUGGAGCUCGG [G64A A67U] was 35.5 nM; that for CCCAACGACUGCCGAGCGAGAUUACGCUUGAGCGCCCCACUGAGGAUGCCCACGGGCGAUUUGUGCACGG [G62U G64U] was 5.62 nM.
In the case of CCCAACGACUGCCGAGCGAGAUUACGCUUGAGCGCCCCACUGAGGAUGCCCACGGGCGAUCGGGGCGCGG [U61C A67G], the Kd was determined as 68.2 nM.
In the case of CCCAACGACUGCCGAGCGAGAUUACGCUUGAGCGCCCCACUGAGGAUGCCCACGGGCGAUUGGGGUACGG [C66U], the Kd amounted to 4.61 nM.
As for CCCAACGACUGCCGAGCGAGAUUACGCUUGAGCGCCCCACUGAGGAUGCCCACGGGCGAUUGGGGAACGG [C66A], the dissociation constant (Kd) is 4.61 nM.
Under CCCAACGACUGCCGAGCGAGAUUACGCUUGAGCGCCCCACUGAGGAUGCCCACGGGCGAUUGGGGGACGG [C66G] stands 4.38 nM.
As for CCCAACGACUGCCGAGCGAGAUUACGCUUGAGCGCCCCACUGAGGAUGCCCACGGGCGAUUGUGUCACGG [G63U G65U], the Kd came to 5.32 nM.
On to CCCAACGACUGCCGAGCGAGAUUACGCUUGAGCGCCCCACUGAGGAUGCCCACGGGCGAUUGGGGCACGA [G70A], for which the Kd was 4.46 nM.
The value for CCCAACGACUGCCGAGCGAGAUUACGCUUGAGCGCCCCACUGAGGAUGCCCACGGGCGAUUGGGGCACGU [G70U] was 5.07 nM; that for CCCAACGACUGCCGAGCGAGAUUACGCUUGAGCGCCCCACUGAGGAUGCCCACGGGCGAUUGGGGCACGC [G70C] was 4.44 nM.
